For series [1], the system named is J774.A1. Description: Cytotoxicity against mouse J774.A1 cells assessed as reduction in cell viability at 10 uM measured after 5 hrs by Cell TiterGlo Luminescent assay relative to control. In kind it is cell-based. The note with it: j774.a1, 5 h. (In ATP-based viability assays light output follows the ATP content of the culture.)
Series [2] is described as follows: Inhibition of Bordetella pertussis ACT by cell free assay. Put shortly: (§1)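 Run cell-free on the bacterial enzyme, with the phosphono diphosphate forms (nucleoside triphosphate analogues) added directly rather than the bisamide prodrugs; an IC50 was obtained.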
Series [3] in a line: Inhibition of Bordetella pertussis ACT exposed to mouse J774.A1 cells assessed as inhibition of ACT-induced cAMP accumulation cells pretreated for 5 hrs measured after 30 mins followed by enzyme addition by immunoassay. The class given is cell-based.
In series [4] the target is T1, Calmodulin-sensitive adenylate cyclase (Bacillus anthracis, UniProt P40136).
T1 sequence (P40136 whole entry): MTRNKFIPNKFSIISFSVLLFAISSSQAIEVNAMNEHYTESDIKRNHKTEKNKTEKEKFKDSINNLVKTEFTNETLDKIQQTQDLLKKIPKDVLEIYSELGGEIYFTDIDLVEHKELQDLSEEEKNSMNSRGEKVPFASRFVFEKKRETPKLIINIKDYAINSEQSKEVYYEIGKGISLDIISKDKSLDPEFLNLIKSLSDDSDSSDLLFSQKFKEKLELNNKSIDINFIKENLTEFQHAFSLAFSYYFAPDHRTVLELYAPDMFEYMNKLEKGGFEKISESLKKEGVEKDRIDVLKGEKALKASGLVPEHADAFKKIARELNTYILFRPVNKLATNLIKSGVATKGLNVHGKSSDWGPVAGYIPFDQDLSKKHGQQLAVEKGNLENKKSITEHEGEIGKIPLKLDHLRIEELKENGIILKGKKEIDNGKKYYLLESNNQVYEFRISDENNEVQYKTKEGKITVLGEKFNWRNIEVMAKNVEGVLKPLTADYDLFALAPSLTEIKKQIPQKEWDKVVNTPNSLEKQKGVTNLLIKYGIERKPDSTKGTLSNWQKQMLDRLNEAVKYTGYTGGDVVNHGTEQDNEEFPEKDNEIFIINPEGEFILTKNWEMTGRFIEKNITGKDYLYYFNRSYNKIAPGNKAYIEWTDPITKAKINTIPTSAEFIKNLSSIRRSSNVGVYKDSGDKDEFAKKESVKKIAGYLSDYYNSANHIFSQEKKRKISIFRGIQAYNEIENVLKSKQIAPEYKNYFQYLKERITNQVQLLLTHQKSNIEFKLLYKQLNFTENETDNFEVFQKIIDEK
Nature of the series: Inhibition of Bacillus anthracis edema factor by cell free assay. Put shortly:
as §1

The values that follow come from ChEMBL document CHEMBL4823269, “Acyclic nucleoside phosphonates with 2-aminothiazole base as inhibitors of bacterial and mammalian adenylate cyclases” (Eur J Med Chem, 2021).

Bounds are passed on as bounds.

On to `CCCCOc1cccc(-c2sc(N)nc2CCOCP(=O)(N[C@@H](Cc2ccccc2)C(=O)OC(C)C)N[C@@H](Cc2ccccc2)C(=O)OC(C)C)c1`, for which the Activity in series [1] was 35%.
Usually IC50 stands for the concentration that inhibits the measured activity by half. In series [2], `CNC(=O)c1ccc(-c2sc(N)nc2CCOCP(=O)(O)OP(=O)(O)OP(=O)(O)O)cc1` came in with an IC50 of 0.0374 µM.
For `CC(C)OC(=O)[C@H](Cc1ccccc1)NP(=O)(COCCc1nc(N)sc1-c1ccccc1OCc1ccccc1)N[C@@H](Cc1ccccc1)C(=O)OC(C)C`, in series [1], the Activity came to 115%. Moreover, the concentration for half-maximal inhibition (IC50) in series [3] was over 10 µM.
As for `CC(C)OC(=O)[C@H](Cc1ccccc1)NP(=O)(COCCc1nc(N)sc1-c1cccc(F)c1)N[C@@H](Cc1ccccc1)C(=O)OC(C)C`, the Activity in series [1] is recorded as 99%.
As to `CC(C)Cc1sc(N)nc1-c1ccc(P(=O)(O)OP(=O)(O)OP(=O)(O)O)o1`, the results for the IC50 in series [4] and in series [2] were 5.06 µM and 16 µM, respectively.
For `Nc1nc(CCOCP(=O)(O)OP(=O)(O)OP(=O)(O)O)c(-c2ccccc2OCc2ccccc2)s1`, in that order: 7.81 µM and 0.184 µM.
On to `CC(C)OC(=O)[C@H](Cc1ccccc1)NP(=O)(COCCc1csc(N)n1)N[C@@H](Cc1ccccc1)C(=O)OC(C)C`, for which the Activity in series [1] came to 72%. Besides, the IC50 in series [3] is over 10 µM.
For `Nc1nc(CCOCP(=O)(O)OP(=O)(O)OP(=O)(O)O)c(-c2cccc(OCc3ccccc3)c2)s1`, half-maximal inhibition in series [2] (IC50) was put at 0.192 µM.
Regarding `CC(C)OC(=O)[C@H](Cc1ccccc1)NP(=O)(COCCc1nc(N)sc1-c1cccnc1)N[C@@H](Cc1ccccc1)C(=O)OC(C)C`, the Activity in series [1] is 99%. The IC50 in series [3] worked out at 2.62 µM.
`CC(C)Oc1ccc(-c2sc(N)nc2CCOCP(=O)(O)OP(=O)(O)OP(=O)(O)O)cc1` yielded an IC50 in series [2] of 0.185 µM.
Regarding `CC(C)Cc1sc(N)nc1-c1ccc(P(=O)(O)N[C@@H](Cc2ccccc2)C(=O)OC(C)C)o1`, in series [1], the Activity stood at 86%. Also, the IC50 in series [3] came out at 14.2 µM.
The corresponding values for `CNC(=O)c1cccc(-c2sc(N)nc2CCOCP(=O)(N[C@@H](Cc2ccccc2)C(=O)OC(C)C)N[C@@H](Cc2ccccc2)C(=O)OC(C)C)c1` are 106% and 8.45 µM.
Take `Nc1nc(CCOCP(=O)(O)OP(=O)(O)OP(=O)(O)O)c(-c2cccc(F)c2)s1`: the IC50 in series [2] amounted to 0.313 µM.
As for `CNC(=O)c1ccc(-c2sc(N)nc2CCOCP(=O)(N[C@@H](Cc2ccccc2)C(=O)OC(C)C)N[C@@H](Cc2ccccc2)C(=O)OC(C)C)cc1`, the Activity in series [1] stood at 99%.
On to `CC(C)OC(=O)[C@H](Cc1ccccc1)NP(=O)(COCc1csc(N)n1)N[C@@H](Cc1ccccc1)C(=O)OC(C)C`, for which, in series [1], the Activity was found to be 83%. Also, the IC50 in series [3] is over 10 µM.
The corresponding values for `COc1ccc(-c2sc(N)nc2CCOCP(=O)(N[C@@H](Cc2ccccc2)C(=O)OC(C)C)N[C@@H](Cc2ccccc2)C(=O)OC(C)C)c(C)c1` are 57% and 1.16 µM.
For `CNS(=O)(=O)c1cccc(-c2sc(N)nc2CCOCP(=O)(N[C@@H](Cc2ccccc2)C(=O)OC(C)C)N[C@@H](Cc2ccccc2)C(=O)OC(C)C)c1`, the Activity in series [1] is 99%.
For `CC(C)Cc1sc(N)nc1-c1ccc(P(=O)(NC(Cc2ccccc2)C(=O)OC(C)C)N[C@@H](Cc2ccccc2)C(=O)OC(C)C)o1` (stereo not given in full), the Activity in series [1] was determined as 88%. Further, in series [3], the 50% inhibitory concentration (IC50) was 2.12 µM.
As for `CC(C)OC(=O)[C@H](Cc1ccccc1)NP(=O)(COCCc1nc(N)sc1-c1cccc(OCc2ccccc2)c1)N[C@@H](Cc1ccccc1)C(=O)OC(C)C`, the Activity in series [1] came to 72%.
The same measure, in the same setting: the figure for `CC(C)OC(=O)[C@H](Cc1ccccc1)NP(=O)(COCCc1nc(N)sc1-c1ccc(OC(C)C)cc1)N[C@@H](Cc1ccccc1)C(=O)OC(C)C` is 81%.
For `CNS(=O)(=O)c1ccc(-c2sc(N)nc2CCOCP(=O)(N[C@@H](Cc2ccccc2)C(=O)OC(C)C)N[C@@H](Cc2ccccc2)C(=O)OC(C)C)cc1`, in series [1], the Activity was 94%. Besides, the IC50 in series [3] was over 10 µM.
The corresponding values for `CC(C)OC(=O)[C@H](Cc1ccccc1)NP(=O)(COCCn1cnc2c(N)ncnc21)N[C@@H](Cc1ccccc1)C(=O)OC(C)C` are 93% and 0.15 µM.
Turning to `CC(C)OC(=O)[C@H](Cc1ccccc1)NP(=O)(COCCc1nc(N)sc1-c1ccccc1)N[C@@H](Cc1ccccc1)C(=O)OC(C)C`, in series [1], the Activity is on record as 112%.
Take `CC(C)OC(=O)[C@H](Cc1ccccc1)NP(=O)(COCc1nc(N)sc1-c1ccccc1)N[C@@H](Cc1ccccc1)C(=O)OC(C)C`: in series [1], the Activity amounted to 54%. Also, the IC50 in series [3] stood at 4.68 µM.
For `CC(C)OC(=O)[C@H](Cc1ccccc1)NP(=O)(COCCc1nc(N)sc1-c1cccc(OC(C)C)c1)N[C@@H](Cc1ccccc1)C(=O)OC(C)C`, in that order: 44% and 1.72 µM.
The corresponding values for `CC(C)OC(=O)[C@H](Cc1ccccc1)NP(=O)(COCCc1nc(N)sc1Sc1ccccc1)N[C@@H](Cc1ccccc1)C(=O)OC(C)C` are 36% and 0.93 µM.
On to `COc1cc(OC)cc(-c2sc(N)nc2CCOCP(=O)(N[C@@H](Cc2ccccc2)C(=O)OC(C)C)N[C@@H](Cc2ccccc2)C(=O)OC(C)C)c1`, for which the Activity in series [1] was found to be 86%. The IC50 in series [3] worked out at 1.43 µM.
On to `Nc1ncnc2c1ncn2CCOCP(=O)(O)OP(=O)(O)OP(=O)(O)O` [ADEFOVIR DIPHOSPHATE], for which the IC50 in series [4] was determined as 0.036 µM; in series [2], 0.0178 µM.
